Data published in ChEMBL document CHEMBL2434944, “Novel acetamidothiazole derivatives: synthesis and in vitro anticancer evaluation” (Eur J Med Chem, 2013).

Tests used:
[1] = tested on: ACHN; test: Growth inhibition of human ACHN cells assessed as cell growth at 10^-5 M after 48 hrs by sulforhodamine B assay relative to control; type: functional; details: read-out: Activity
How it was run: (§1)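 NCI-60 single-dose screen at 10^-5 M. Cells grown in RPMI 1640 with 5% FBS and 2 mM L-glutamine, plated at 5,000–40,000 cells/well according to doubling time, and preincubated 24 h at 37°C, 5% CO2. Compound dissolved in DMSO and added. Exposure 48 h. Adherent cells fixed with cold TCA (10% final), suspension cells with 16% final TCA. Read-out is 0.4% SRB staining, dye solubilised in 10 mM Tris, absorbance at 515 nm. Percent growth is calculated against the time-zero plate and untreated control.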

[2] = tested on: 786-0; test: Growth inhibition of human 786-0 cells assessed as cell growth at 10^-5 M after 48 hrs by sulforhodamine B assay relative to control; type: functional; details: 786-0, 48 h, read-out: Activity; how it was run: as §1
[3] = Growth inhibition of human NCI-ADR-RES cells assessed as cell growth at 10^-5 M after 48 hrs by sulforhodamine B assay relative to control; type: functional; details: read-out: Activity; how it was run: as §1
[4] = tested on: OVCAR-4; test: Growth inhibition of human OVCAR4 cells assessed as cell growth at 10^-5 M after 48 hrs by sulforhodamine B assay relative to control; type: functional; details: OVCAR-4, 48 h, read-out: Activity; how it was run: as §1
[5] = tested on: IGROV-1; test: Growth inhibition of human IGROV1 cells assessed as cell growth at 10^-5 M after 48 hrs by sulforhodamine B assay relative to control; type: functional; details: IGROV-1, 48 h, read-out: Activity; how it was run: as §1
[6] = tested on: SK-MEL-5; test: Growth inhibition of human SK-MEL-5 cells assessed as cell growth at 10^-5 M after 48 hrs by sulforhodamine B assay relative to control; type: functional; details: SK-MEL-5, 48 h, read-out: Activity; how it was run: as §1
[7] = tested on: SK-MEL-28; test: Growth inhibition of human SK-MEL-28 cells assessed as cell growth at 10^-5 M after 48 hrs by sulforhodamine B assay relative to control; type: functional; details: SK-MEL-28, 48 h, read-out: Activity; how it was run: as §1
[8] = tested on: M14; test: Growth inhibition of human M14 cells assessed as cell growth at 10^-5 M after 48 hrs by sulforhodamine B assay relative to control; type: functional; details: M14, 48 h, read-out: Activity; how it was run: as §1
[9] = tested on: SNB-75; test: Growth inhibition of human SNB75 cells assessed as cell growth at 10^-5 M after 48 hrs by sulforhodamine B assay relative to control; type: functional; details: SNB-75, 48 h, read-out: Activity; how it was run: as §1
[10] = tested on: SNB-19; test: Growth inhibition of human SNB19 cells assessed as cell growth at 10^-5 M after 48 hrs by sulforhodamine B assay relative to control; type: functional; details: SNB-19, 48 h, read-out: Activity; how it was run: as §1
[11] = tested on: SW-620; test: Growth inhibition of human SW620 cells assessed as cell growth at 10^-5 M after 48 hrs by sulforhodamine B assay relative to control; type: functional; details: SW-620, 48 h, read-out: Activity
How it was run: (§2)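 NCI-60 single-dose screen, 10^-5 M final. Cells grown in RPMI 1640 with 5% FBS and 2 mM L-glutamine, seeded at 5,000–40,000 cells/well by doubling time. Preincubated 24 h at 37°C, 5% CO2. Compound in DMSO, diluted in medium with gentamicin, then 48 h exposure. Fixed with cold TCA, SRB stained, A515 read. Percent growth vs untreated control, time-zero plate corrected.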

[12] = tested on: NCI-H460; test: Growth inhibition of human NCI-H460 cells assessed as cell growth at 10^-5 M after 48 hrs by sulforhodamine B assay relative to control; type: functional; details: NCI-H460, 48 h, read-out: Activity; how it was run: as §1
[13] = tested on: NCI-H226; test: Growth inhibition of human NCI-H226 cells assessed as cell growth at 10^-5 M after 48 hrs by sulforhodamine B assay relative to control; type: functional; details: NCI-H226, 48 h, read-out: Activity; how it was run: as §1
[14] = tested on: HOP-92; test: Growth inhibition of human HOP92 cells assessed as cell growth at 10^-5 M after 48 hrs by sulforhodamine B assay relative to control; type: functional; details: HOP-92, 48 h, read-out: Activity; how it was run: as §1
[15] = tested on: A549; test: Growth inhibition of human A549 cells assessed as cell growth at 10^-5 M after 48 hrs by sulforhodamine B assay relative to control; type: functional; details: A549, 48 h, read-out: Activity; how it was run: as §1
[16] = tested on: CCRF-CEM; test: Growth inhibition of human CCRF-CEM cells assessed as cell growth at 10^-5 M after 48 hrs by sulforhodamine B assay relative to control; type: functional; details: read-out: Activity; how it was run: as §1
[17] = molecular target: Mitogen-activated protein kinase 1 (Homo sapiens, UniProt P28482); test: Inhibition of human MAPK1
Chain of Mitogen-activated protein kinase 1 (P28482 whole entry): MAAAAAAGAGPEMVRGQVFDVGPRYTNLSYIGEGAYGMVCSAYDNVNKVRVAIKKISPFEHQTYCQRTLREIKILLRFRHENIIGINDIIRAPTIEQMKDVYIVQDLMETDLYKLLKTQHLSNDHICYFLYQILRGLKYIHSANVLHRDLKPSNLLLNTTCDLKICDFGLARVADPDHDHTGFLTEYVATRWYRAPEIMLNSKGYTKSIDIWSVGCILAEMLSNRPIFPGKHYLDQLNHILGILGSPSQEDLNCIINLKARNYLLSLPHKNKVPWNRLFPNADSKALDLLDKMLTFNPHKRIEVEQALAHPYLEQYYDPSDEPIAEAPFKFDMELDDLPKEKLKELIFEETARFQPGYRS

[18] = tested on: MDA-MB-468; test: Growth inhibition of human MDA-MB-468 cells assessed as cell growth at 10^-5 M after 48 hrs by sulforhodamine B assay relative to control; type: functional; details: MDA-MB-468, 48 h, read-out: Activity; how it was run: as §1
[19] = tested on: T47D; test: Growth inhibition of human T47D cells assessed as cell growth at 10^-5 M after 48 hrs by sulforhodamine B assay relative to control; type: functional; details: read-out: Activity; how it was run: as §2
[20] = tested on: BT-549; test: Growth inhibition of human BT549 cells assessed as cell growth at 10^-5 M after 48 hrs by sulforhodamine B assay relative to control; type: functional; details: BT-549, 48 h, read-out: Activity; how it was run: as §1
[21] = tested on: RXF 393; test: Growth inhibition of human RXF393 cells assessed as cell growth at 10^-5 M after 48 hrs by sulforhodamine B assay relative to control; type: functional; details: RXF 393, 48 h, read-out: Activity; how it was run: as §1
[22] = tested on: SF-295; test: Growth inhibition of human SF295 cells assessed as cell growth at 10^-5 M after 48 hrs by sulforhodamine B assay relative to control; type: functional; details: SF-295, 48 h, read-out: Activity; how it was run: as §1

Structure (SMILES) | growth at 10 µM [1] [%] | growth at 10 µM [2] [%] | growth at 10 µM [3] [%] | growth at 10 µM [4] [%] | growth at 10 µM [5] [%] | growth at 10 µM [6] [%] | growth at 10 µM [7] [%] | growth at 10 µM [8] [%] | growth at 10 µM [9] [%] | growth at 10 µM [10] [%] | growth at 10 µM [11] [%] | growth at 10 µM [12] [%] | growth at 10 µM [13] [%] | growth at 10 µM [14] [%] | growth at 10 µM [15] [%] | growth at 10 µM [16] [%] | Ki [17] [µM] | growth at 10 µM [18] [%] | growth at 10 µM [19] [%] | growth at 10 µM [20] [%] | also measured
Cc1ccc(-c2csc(=N)n2CC(=O)N2CCN(c3ccccc3)CC2)cc1 | 81.2 | 101 | 92.6 | 88.4 | 93.2 | 88.2 | 100 | 108 | 95.8 | 96.6 | 105 | 105 | 97.2 | 69.2 | 97.7 | 103 | 2.09 | 97.6 | 78 | 92.6 | growth at 10 µM [21]: 97.3%
N=c1scc(-c2ccc(Cl)cc2)n1CC(=O)N1CCN(c2ccccc2)CC1 | 96.1 | 97.9 | 98 | 86.4 | 101 | 91.9 | 98.6 | 99.7 | 78.4 | 100 | 104 | 101 | 92.2 | 76.1 | 84.8 | 96.2 | 0.501 | 89.8 | 88.9 | 102 | growth at 10 µM [22]: 89.7%; growth at 10 µM [21]: 98.8%
N=c1scc(-c2ccccc2)n1CC(=O)N1CCN(c2ccccc2)CC1 | 83.4 | 104 | 86.5 | 90.5 | 98.9 | 94.8 | 98.8 | 101 | 74.6 | 98.6 | 101 | 96.4 | 93.7 | 59 | 90.3 | 95.8 | 1.73 | 107 | 91.2 | 95.5 | growth at 10 µM [22]: 72.4%; growth at 10 µM [21]: 107%
CC(=O)N1CCN(C(=O)Cn2c(-c3ccc(C)cc3)csc2=N)CC1 | 92.8 | 98.8 | 93 | 97 | 103 | 92.1 | 98.9 | 97.9 | 82.3 | 100 | 97.6 | 103 | 96 | 60.9 | 83.4 | 88.2 | 2.23 | 94.3 | 73.4 | 104 | growth at 10 µM [21]: 94.8%
CC(=O)N1CCN(C(=O)Cn2c(-c3ccc(Cl)cc3)csc2=N)CC1 | 90.7 | 94.4 | 95.5 | 77.2 | 100 | 86.4 | 90.8 | 95.1 | 74.4 | 84.2 | 106 | 101 | 96.3 | 82 | 75.9 | 92.3 | 0.778 | 82.9 | 79 | 89.9 | growth at 10 µM [21]: 100%
Cc1ccc(-c2csc(=N)n2CC(=O)N2CCN(C)CC2)cc1 | 81.2 | 101 | 93.1 | 87.4 | 111 | 87.2 | 97.5 | 105 | 73.5 | 99.8 | 98.4 | 102 | 93.1 | 62.8 | 86.8 | 87.1 | 1.89 | 98.6 | 81.6 | 115 | growth at 10 µM [22]: 83.4%; growth at 10 µM [21]: 93.1%
CC(=O)N1CCN(C(=O)Cn2c(-c3ccccc3)csc2=N)CC1 | 89.5 | 103 | 105 | 96.9 | 95.6 | 90.2 | 101 | 97 | 67.7 | 103 | 109 | 110 | 88.8 | 75 | 96 | 103 | 3.67 | 94.6 | 85.9 | 98 | growth at 10 µM [21]: 86.3%
CN1CCN(C(=O)Cn2c(-c3ccc(Cl)cc3)csc2=N)CC1 | 98.6 | 97 | 98 | 90.5 | 93.1 | 100 | 107 | 98.9 | 79.5 | 92.7 | 102 | 101 | 95.9 | 77.6 | 90.1 | 89.1 | 8.84 | 96.8 | 78.4 | 104 | growth at 10 µM [21]: 108%
N=c1scc(-c2ccccc2)n1CC(=O)N1CCOCC1 | 88 | 102 | 105 | 97.3 | 86.7 | 95.5 | 112 | 100 | 59.4 | 98.3 | 98 | 105 | 86.7 | 70 | 102 | 98.6 | 13.8 | 98.4 | 88.8 | 103 | growth at 10 µM [21]: 98.7%
N=c1scc(-c2ccc(Cl)cc2)n1CC(=O)N1CCOCC1 | 99.4 | 95.5 | 98.3 | 82.2 | 90.4 | 96.5 | 97.1 | 92.2 | 75.3 | 91.2 | 103 | 99.3 | 94.4 | 81.8 | 84.6 | 91.3 | 9.18 | 95.5 | 69.7 | 95.5 | growth at 10 µM [21]: 110%
